The nature of experiment [1]: Inhibition of 12-O-tetradecanoylphorbol 13-acetate-induced transformation of mouse JB6 cells after 14 days by soft agar assay. The format is functional, cell-based.
Experiment [2] in a line: Cytotoxicity against mouse JB6 cells after 3 days by trypan blue staining. The experiment is classed as cell-based. The note with it: JB6, 72 h. A digest of the protocol:
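JB6 cells at 1×10^4 cells/mL were preincubated 24 h, then exposed to a range of test-compound concentrations for 3 days. Trypsinized cells were mixed with 0.4% trypan blue, and percent viability was scored microscopically.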

The nature of experiment [3]: Ratio of IC50 for mouse JB6 cells to IC50 for inhibition of 12-O-tetradecanoylphorbol 13-acetate-induced transformation of mouse JB6 cells. A digest of the protocol:
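Ratio of two IC50s. The first is trypan blue cytotoxicity: JB6 cells, 24 h preincubation, 3-day exposure. The second is soft-agar transformation: TPA-sensitive P+ JB6 cells in 0.5% agar with TPA plus compound, triplicate wells, 14 days at 37 °C. Colonies of ≥15 cells were counted in three 0.25 cm² areas. Frequency is relative to TPA and 0.1% DMSO controls.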

SMILES strings stand for the structures. ≈ marks a conversion by molar mass, not a printed value.

Turning to `COc1cc([C@@H]2OC[C@H]3[C@@H]2CO[C@H]3c2cc(OC)c3c(c2)OCO3)cc(OC)c1OC` [DIASESARTEMIN], in experiment [1], the IC50 (in general, the concentration that gives 50% inhibition) is greater than 4 µg/mL.

As to `COc1cc([C@@H]2OC[C@@H]3C(=O)OC[C@@H]32)cc(OC)c1OC` [CARUILIGNAN C], in experiment [1], the IC50 was greater than 4 µg/mL.

As for `COc1cc([C@@H]2c3cc4c(cc3[C@H](OC(C)=O)[C@H]3COC(=O)[C@@H]23)OCO4)cc(OC)c1OC`, the values for the IC50 in experiment [1] and in experiment [2] were 0.15 µg/mL (≈ 0.329 µM) and 1.2 µg/mL (≈ 2.63 µM), respectively. For the same molecule, the “Ratio IC50” value in experiment [3] worked out at 10.

In turn, `COc1ccc([C@@H]2OC[C@@H]3[C@H]2CO[C@@H]3c2cc(OC)c(OC)c(OC)c2)cc1OC` returned an IC50 in experiment [1] greater than 4 µg/mL.

On to `COc1cc([C@H]2OC[C@H]3[C@@H]2CO[C@@H]3c2cc(OC)c(OC)c(OC)c2)cc(OC)c1OC`, for which, in experiment [1], the IC50 is greater than 4 µg/mL.

Consider `COc1cc2c(cc1OC)C(=O)N(C)CC2`, for which the IC50 in experiment [1] is greater than 4 µg/mL.

Consider `COc1cc([C@@H]2c3c(cc4c(c3OC)OCO4)[C@H](OC(C)=O)[C@H]3COC(=O)[C@@H]23)cc(OC)c1OC`, for which the half-maximal inhibitory concentration (IC50) in experiment [1] is greater than 4 µg/mL.

In turn, `COc1cc(C[C@H]2C(=O)OC[C@@H]2Cc2cc(OC)c3c(c2)OCO3)cc(OC)c1OC` had an IC50 in experiment [1] greater than 4 µg/mL.

Turning to `COc1cc([C@H]2OC[C@H]3[C@@H]2CO[C@H]3c2cc(OC)c(OC)c(OC)c2)cc(OC)c1OC` [EPIYANGAMBIN], the IC50 in experiment [1] turned out to be 0.4 µg/mL (≈ 0.896 µM); in experiment [2] it was 5.7 µg/mL (≈ 12.8 µM). For the same molecule, the “Ratio IC50” value in experiment [3] is listed as 10.

The molecule `COc1cc(C[C@H]2C(=O)OC[C@@H]2Cc2ccc3c(c2)OCO3)cc(OC)c1OC` showed an IC50 in experiment [1] greater than 4 µg/mL.

The values above are taken from ChEMBL document CHEMBL1150123, “Constituents of the twigs of Hernandia ovigera that inhibit the transformation of JB6 murine epidermal cells” (J Nat Prod, 2002).
